ChEMBL document CHEMBL1671746, “TelA contributes to the innate resistance of Listeria monocytogenes to nisin and other cell wall-acting antibiotics” (2010)
In brackets after ≈: the same amount, converted by molar mass. Bridge positions count the residues as written; N and C are the ends. Square brackets hold non-standard residues; d marks the D form. Peptide text beside a SMILES is read from it. * marks the point of attachment. Ileψ(thiazoline)Cys = CC[C@H](C)[C@H](N)C1=N[C@H](C(=O)*)CS1; dOrn = NCCC[C@@H](N)C(=O)O

Legend:
Format in all cases: functional
Listeria monocytogenes [1] = assay: Ratio of MIC wild-type Listeria monocytogenes EGD-e Serovar 1/2a to MIC for telA-deficient Listeria monocytogenes EGD-e Serovar 1/2a
Procedure, shortened: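 Both MICs come from the TSB-YE 2-fold broth microdilution (10^5 CFU/ml; 20 h for purified nisin A, 16 h for others). The ratio compares the parent EGDe MIC with the ΔtelA MIC.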

Listeria monocytogenes [2] = assay: Antibacterial activity against 10^7 CFU/ml telA-deficient Listeria monocytogenes EGD-e Serovar 1/2a at 10 ug after 16 hrs by disk diffusion assay; details: read-out: IZ
Procedure, shortened: (§1)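 Stationary-phase (16 h) cultures were diluted to 10^7 CFU/ml and swabbed onto TSA-YE. 6-mm disks carrying a single antibiotic were laid on the agar. Zones of inhibition were measured after overnight (16 h) growth.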

Listeria monocytogenes [3] = assay: Antibacterial activity against 10^5 CFU/ml telA-deficient Listeria monocytogenes EGD-e Serovar 1/2a after 16 hrs by two fold serial dilution method
Procedure, shortened: (§2)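 Broth microdilution in TSB-YE: 2-fold serial dilutions of antimicrobial mixed 1:1 with target cells at 10^5 CFU/ml. Incubated 20 h for HPLC-purified nisin A, 16 h for other antimicrobials. MIC is the lowest concentration giving no visible growth. For nisin and gallidermin, the μg/ml value is converted from a μM value.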

Listeria monocytogenes [4] = assay: Antibacterial activity against 10^7 CFU/ml wild-type Listeria monocytogenes EGD-e Serovar 1/2a […] after 16 hrs by disk diffusion assay; details: read-out: IZ; procedure, shortened: as §1
Listeria monocytogenes [5] = assay: Antibacterial activity against 10^5 CFU/ml wild-type Listeria monocytogenes EGD-e Serovar 1/2a after 16 hrs by two fold serial dilution method; procedure, shortened: as §2
Listeria monocytogenes [6] = assay: Antibacterial activity against 10^7 CFU/ml telA-deficient Listeria monocytogenes EGD-e Serovar 1/2a at 30 ug after 16 hrs by disk diffusion assay; details: read-out: IZ; procedure, shortened: as §1
Listeria monocytogenes [7] = assay: Antibacterial activity against 10^7 CFU/ml wild-type Listeria monocytogenes EGD-e Serovar 1/2a at 30 ug after 16 hrs by disk diffusion assay; details: read-out: IZ; procedure, shortened: as §1
Listeria monocytogenes [8] = assay: Antibacterial activity against 10^7 CFU/ml wild-type Listeria monocytogenes EGD-e Serovar 1/2a at 5 ug after 16 hrs by disk diffusion assay; details: read-out: IZ; procedure, shortened: as §1
Listeria monocytogenes [9] = assay: Antibacterial activity against 10^7 CFU/ml telA-deficient Listeria monocytogenes EGD-e Serovar 1/2a at 5 ug after 16 hrs by disk diffusion assay; details: read-out: IZ; procedure, shortened: as §1
Listeria monocytogenes [10] = assay: Antibacterial activity against 10^7 CFU/ml telA-deficient Listeria monocytogenes EGD-e Serovar 1/2a […] after 16 hrs by disk diffusion assay; details: read-out: IZ
Procedure, shortened: (§3)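 Stationary-phase (16 h) cultures diluted to 10^7 CFU/ml and swabbed onto TSA-YE agar. Six-millimetre disks infused with antibiotic placed on plates. Inhibition zones measured after overnight (16 h) growth. Strains grown at 37°C in tryptic soy broth with yeast extract.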

Listeria monocytogenes [11] = assay: Antibacterial activity against 10^7 CFU/ml wild-type Listeria monocytogenes EGD-e Serovar 1/2a at 1 ug after 16 hrs by disk diffusion assay; details: read-out: IZ; procedure, shortened: as §3

Row | SMILES | fold change (FC) (Listeria monocytogenes [1]) | MIC (Listeria monocytogenes [3]) | MIC (Listeria monocytogenes [5]) | zone of inhibition at 30 µg/disc (Listeria monocytogenes [6]) | zone of inhibition at 30 µg/disc (Listeria monocytogenes [7]) | also measured
1 | CC[C@H](C)[C@H](N)C1=N[C@H](C(=O)N[C@@H](CC(C)C)C(=O)N[C@H](CCC(=O)O)C(=O)N[C@H](C(=O)N[C@H]2CCCCNC(=O)[C@H](CC(N)=O)NC(=O)[C@@H](CC(=O)O)NC(=O)[C@H](Cc3cnc[nH]3)NC(=O)[C@@H](Cc3ccccc3)NC(=O)[C@H]([C@@H](C)CC)NC(=O)[C@@H](CCCN)NC2=O)[C@@H](C)CC)CS1 [BACITRACIN] ({Ileψ(thiazoline)Cys}-L[dE]IK[dOrn]I[dF]H[dD]N; lactam 4-C) | 2 | 128 µg/mL (≈ 90 µM) | 256 µg/mL (≈ 180 µM) |  |  | zone of inhibition at 10 µg/disc (Listeria monocytogenes [2]): 15.1 mm; zone of inhibition at 10 µg/disc (Listeria monocytogenes [4]): 12.5 mm
2 | CO/N=C(\C(=O)N[C@@H]1C(=O)N2C(C(=O)O)=C(COC(C)=O)CS[C@H]12)c1csc(N)n1 [CEFOTAXIME] | 2 | 1 µg/mL (≈ 2.2 µM) | 2 µg/mL (≈ 4.39 µM) | 23.7 mm | 21.3 mm | 
3 | CO/N=C(\C(=O)N[C@@H]1C(=O)N2C(C(=O)O)=C(COC(N)=O)CS[C@H]12)c1ccco1 [CEFUROXIME] | 2 | 1.44 µg/mL (≈ 3.39 µM) | 2.87 µg/mL (≈ 6.76 µM) | 24.4 mm | 21.1 mm | 
4 | C/C=C(/NC(=O)[C@H](CCCCN)NC(=O)[C@H](C)NC(=O)[C@H]1CS[C@@H](C)[C@@H](NC(=O)[C@H]2CSC[C@@H](NC(=O)[C@H](C)NC(=O)[C@@H](N)[C@@H](C)CC)C(=O)N[C@@H](CCCCN)C(=O)N[C@@H](Cc3ccccc3)C(=O)N[C@@H](CC(C)C)C(=O)N2)C(=O)N2CCC[C@H]2C(=O)NCC(=O)N1)C(=O)NCC(=O)N[C@@H]1CSC[C@H]2NC(=O)[C@H](Cc3ccc(O)cc3)NC(=O)[C@@H](CS/C=C/NC2=O)NC(=O)[C@H](CC(N)=O)NC(=O)[C@H](Cc2ccccc2)NC1=O [GALLIDERMIN] | 8 | 0.246 µg/mL (≈ 0.114 µM) | 1.97 µg/mL (≈ 0.91 µM) |  |  | 
5 | COc1cccc(OC)c1C(=O)N[C@@H]1C(=O)N2[C@@H]1SC(C)(C)[C@@H]2C(=O)O [METHICILLIN] |  |  |  |  |  | zone of inhibition at 5 µg/disc (Listeria monocytogenes [8]): 25.6 mm; zone of inhibition at 5 µg/disc (Listeria monocytogenes [9]): 26.7 mm
6 | Cc1onc(-c2ccccc2)c1C(=O)N[C@@H]1C(=O)N2[C@@H]1SC(C)(C)[C@@H]2C(=O)O [OXACILLIN] |  |  |  |  |  | zone of inhibition at 1 µg/disc (Listeria monocytogenes [10]): 12.3 mm; zone of inhibition at 1 µg/disc (Listeria monocytogenes [11]): 10.7 mm
